Tested on: not listed separately
Assay: Selectivity ratio of Ki for rat CB1 receptor to Ki for human CB2 receptor
Settings: not given; call rule not given here

Point of comparison: `CCCCCn1c2ccccc2c2cc(C(=O)CN3CCN(C)CC3)ccc21`, Ratio Ki 3.78. Against it:
- CCCCCn1c2ccccc2c2cc(C(=O)N3CCN(C)CC3)ccc21 — lower, 3.47
- CCCCCn1c2ccccc2c2cc(C(=O)N3CCCCC3)ncc21 — higher, 3.86
- CCCCCn1c2ccccc2c2cc(C(=O)OCc3ccccn3)ccc21 — lower, 0.35
- O=C(c1ccc2c(c1)c1ccccc1n2Cc1ccncc1)N1CCCCC1 — higher, 4.32
- CCCCCn1c2ccccc2c2cc(C(=O)NCC(C)(C)C)ncc21 — lower, 1.65
- COC(=O)CCCn1c2ccccc2c2cc(C(=O)N3CCCCC3)ccc21 — higher, 8.88
- CCCCCn1c2ccccc2c2cc(C(=O)N(CC)CC)ccc21 — lower, 2.03
- CCCCCn1c2ccccc2c2cc(C(=O)NC34CC5CC(CC(C5)C3)C4)ccc21 — higher, 5.03
- CCCCCn1c2ccccc2c2cc(CN3CCCCC3)ccc21 — lower, 0.33
- CCCCCn1c2ccccc2c2cc(C(=O)N3CCS(=O)(=O)CC3)ccc21 — lower, 1.96
- CCCCCCn1c2ccccc2c2cc(C(=O)N3CCCCC3)ccc21 — lower, 2.51

Molecular target: T1, Cannabinoid receptor 2 (Homo sapiens, UniProt P34972)
T1 sequence (P34972 whole entry): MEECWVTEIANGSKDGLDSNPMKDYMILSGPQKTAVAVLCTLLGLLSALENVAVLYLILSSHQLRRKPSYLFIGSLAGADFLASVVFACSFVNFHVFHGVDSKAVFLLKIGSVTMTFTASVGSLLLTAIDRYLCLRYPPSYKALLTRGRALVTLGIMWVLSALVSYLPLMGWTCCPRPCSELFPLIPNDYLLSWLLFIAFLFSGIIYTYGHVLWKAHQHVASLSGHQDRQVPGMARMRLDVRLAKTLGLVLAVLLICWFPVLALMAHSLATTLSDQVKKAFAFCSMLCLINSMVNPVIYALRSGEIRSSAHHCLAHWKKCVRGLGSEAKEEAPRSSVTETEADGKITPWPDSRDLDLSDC
Assay: Displacement of [3H]-CP55940 from human CB2 receptor expressed in HEK293 cells after 1.5 hrs by microbeta liquid scintillation counting analysis
Assay type: cell-based
Settings: hek293
Procedure, shortened: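 Membranes from rat brain homogenate (CB1) or HEK293 cells expressing human CB2. GF/B filtration, then scintillation counting. IC50 by three-parameter logistic fit, Ki by Cheng-Prusoff. Three experiments in triplicate.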

With `NCCCn1c2ccccc2c2cc(C(=O)N3CCCCC3)ccc21` the Ki was “Not Active”.
For `CCCCCn1c2ccccc2c2cc(C(=O)NCC3CCNCC3)ccc21`, the Ki was “Not Active”.
With `CCCCCn1c2ccccc2c2cc(C(=O)N3CC[N+](C)(C)CC3)ccc21.[I-]` the Ki was “Not Active”.
With `CCCCCn1c2ccccc2c2cc(CN3CCNCC3)ccc21` the Ki was “Not Active”.
With `O=C(c1ccc2[nH]c3ccccc3c2c1)N1CCCCC1` the Ki was “Not Active”.
With `CCCCCn1c2ccccc2c2cc(C#N)ccc21` the Ki was “Not Active”.
For `CCOC(=O)CCn1c2ccccc2c2cc(C(=O)N3CCS(=O)(=O)CC3)ccc21`, the Ki was “Not Active”.
In the case of `CC(C)(C)OC(=O)NCCCn1c2ccccc2c2cc(C(=O)N3CCS(=O)(=O)CC3)ccc21`, the Ki is reported as “Not Active”.
With `O=C(c1ccc2c(c1)c1ccccc1n2CCN1CCCCC1)N1CCCCC1` the Ki was “Not Active”.

Same assay, conditions: read-out: Ki

Point of comparison: `COC(=O)CCCn1c2ccccc2c2cc(C(=O)N3CCCCC3)ccc21`, Ki 208 nM. Against it:
- CC(C)(C)OC(=O)NCCCn1c2ccccc2c2cc(C(=O)N3CCCCC3)ccc21 — 13-fold higher, 2690 nM
- CCCCCn1c2ccccc2c2cc(C(=O)NN3CCCCC3)ccc21 — 7.7-fold higher, 1610 nM
- CCOC(=O)CCn1c2ccccc2c2cc(C(=O)N3CCN(C)CC3)ccc21 — 16-fold higher, 3380 nM
- CCCCCn1c2ccccc2c2cc(C(=O)N3CCN(C)CC3)ccc21 — 5.9-fold lower, 35.4 nM
- CCCCCn1c2ccccc2c2cc(C(=O)N3CCCCC3)ncc21 — 5.9-fold lower, 35.3 nM
- CCCCCn1c2ccccc2c2cc(C(=O)OCc3ccccn3)ccc21 — 9.3-fold higher, 1930 nM
- O=C(c1ccc2c(c1)c1ccccc1n2Cc1ccncc1)N1CCCCC1 — 2.3-fold lower, 91 nM
- O=C(c1ccc2c(c1)c1ccccc1n2CCCN1CCCCC1)N1CCCCC1 — 10-fold higher, 2170 nM
- CCCCCn1c2ccccc2c2cc(C(=O)NCC(C)(C)C)ncc21 — 7.8-fold lower, 26.5 nM
- CCCCCn1c2ccccc2c2cc(C(=O)N(CC)CC)ccc21 — 4-fold lower, 51.8 nM
- CCCCCn1c2ccccc2c2cc(C(=O)NC34CC5CC(CC(C5)C3)C4)ccc21 — within 1.5-fold, 288 nM
- CCCCCn1c2ccccc2c2cc(C(=O)CN3CCN(C)CC3)ccc21 — 1.9-fold higher, 398 nM
- CCCCCn1c2ccccc2c2cc(CN3CCCCC3)ccc21 — 1.8-fold higher, 370 nM
- CCCCCn1c2ccccc2c2cc(C(=O)N3CCS(=O)(=O)CC3)ccc21 — within 1.5-fold, 225 nM
- CCCCCCn1c2ccccc2c2cc(C(=O)N3CCCCC3)ccc21 — 2.2-fold lower, 96 nM

Molecular target: Cannabinoid receptor 1 (Homo sapiens) (UniProt P21554)
Sequence (P21554 whole entry): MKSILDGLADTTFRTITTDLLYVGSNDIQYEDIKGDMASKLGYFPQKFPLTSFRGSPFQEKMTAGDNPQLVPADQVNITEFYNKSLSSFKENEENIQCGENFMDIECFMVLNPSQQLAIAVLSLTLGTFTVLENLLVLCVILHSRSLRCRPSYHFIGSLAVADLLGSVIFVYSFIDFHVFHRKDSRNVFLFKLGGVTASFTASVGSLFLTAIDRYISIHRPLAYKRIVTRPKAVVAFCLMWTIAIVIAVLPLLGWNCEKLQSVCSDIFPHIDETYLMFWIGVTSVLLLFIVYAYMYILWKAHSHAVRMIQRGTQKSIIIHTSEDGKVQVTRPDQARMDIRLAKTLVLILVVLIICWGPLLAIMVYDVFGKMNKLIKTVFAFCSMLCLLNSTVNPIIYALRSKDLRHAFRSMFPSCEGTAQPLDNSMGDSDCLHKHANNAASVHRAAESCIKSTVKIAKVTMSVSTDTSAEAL
Assay: Induction of human CB1 receptor internalization expressed in HEK293 cells at 10 uM relative to CP55940
Assay type: cell-based
Settings: not given
Procedure, shortened: (§1)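 Cells stably expressing human CB1 or human CB2 receptors, exposed to test compound alone. […] Mean of two determinations.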

Point of comparison: `CCCCCn1c2ccccc2c2cc(C(=O)N3CCN(C)CC3)ccc21`, Activity 84.7%. Against it:
- CCCCCn1c2ccccc2c2cc(C(=O)N3CCCCC3)ncc21 — higher, 128%
- O=C(c1ccc2c(c1)c1ccccc1n2Cc1ccncc1)N1CCCCC1 — lower, 74.9%
- CCCCCn1c2ccccc2c2cc(C(=O)NCC(C)(C)C)ncc21 — lower, 34.7%
- COC(=O)CCCn1c2ccccc2c2cc(C(=O)N3CCCCC3)ccc21 — lower, 9.4%
- CCCCCn1c2ccccc2c2cc(C(=O)N(CC)CC)ccc21 — higher, 102%
- CCCCCn1c2ccccc2c2cc(CN3CCCCC3)ccc21 — lower, -11.1%
- CCCCCn1c2ccccc2c2cc(C(=O)N3CCS(=O)(=O)CC3)ccc21 — lower, 23.9%
- CCCCCCn1c2ccccc2c2cc(C(=O)N3CCCCC3)ccc21 — higher, 122%

Molecular target: T1, Cannabinoid receptor 2
Assay: Reduction of CP55940-induced human CB2 receptor internalization expressed in HEK293 cells at 3 uM relative to control
Assay type: cell-based
Set-up: scale not given: the % may be the effect or the level left
Settings: not given

With `CCCCCn1c2ccccc2c2cc(C(=O)NCC(C)(C)C)ncc21` the Activity was over 50%.

Molecular target: T1, Cannabinoid receptor 2
Assay: Induction of human CB2 receptor internalization expressed in HEK293 cells at 10 uM relative to CP55940
Assay type: cell-based
Settings: not given
Procedure, shortened: as §1

Point of comparison: `O=C(c1ccc2c(c1)c1ccccc1n2Cc1ccncc1)N1CCCCC1`, Activity 66.3%. Against it:
- CCCCCn1c2ccccc2c2cc(C(=O)N3CCN(C)CC3)ccc21 — lower, 43.9%
- CCCCCn1c2ccccc2c2cc(C(=O)N3CCCCC3)ncc21 — higher, 101%
- CCCCCn1c2ccccc2c2cc(C(=O)NCC(C)(C)C)ncc21 — lower, 0.1%
- COC(=O)CCCn1c2ccccc2c2cc(C(=O)N3CCCCC3)ccc21 — lower, 37.3%
- CCCCCn1c2ccccc2c2cc(C(=O)N(CC)CC)ccc21 — lower, 53.1%
- CCCCCn1c2ccccc2c2cc(CN3CCCCC3)ccc21 — higher, 79.6%
- CCCCCn1c2ccccc2c2cc(C(=O)N3CCS(=O)(=O)CC3)ccc21 — higher, 91.5%
- CCCCCCn1c2ccccc2c2cc(C(=O)N3CCCCC3)ccc21 — higher, 77%

Molecular target: Cannabinoid receptor 1 (Rattus norvegicus, UniProt P20272)
Sequence (P20272 whole entry): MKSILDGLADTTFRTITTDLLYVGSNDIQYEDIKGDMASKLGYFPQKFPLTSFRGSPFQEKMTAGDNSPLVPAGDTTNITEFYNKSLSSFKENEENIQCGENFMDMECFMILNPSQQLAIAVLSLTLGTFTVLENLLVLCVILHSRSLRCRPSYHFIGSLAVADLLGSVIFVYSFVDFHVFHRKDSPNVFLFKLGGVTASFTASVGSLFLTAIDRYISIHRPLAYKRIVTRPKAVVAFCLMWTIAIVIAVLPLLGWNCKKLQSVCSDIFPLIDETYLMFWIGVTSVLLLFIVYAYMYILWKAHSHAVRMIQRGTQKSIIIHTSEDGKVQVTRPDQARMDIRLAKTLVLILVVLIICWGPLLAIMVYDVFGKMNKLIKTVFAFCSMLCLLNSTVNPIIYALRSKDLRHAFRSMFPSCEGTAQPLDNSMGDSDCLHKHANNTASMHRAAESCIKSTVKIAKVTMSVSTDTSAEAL
Assay: Displacement of [3H]-CP55940 from CB1 receptor in rat brain homogenate after 1.5 hrs by microbeta liquid scintillation counting analysis
Assay type: tissue-based
Settings: not given
Procedure, shortened: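 Membranes from rat brain homogenate (CB1) or HEK293 cells expressing human CB2. […] GF/B filtration, then scintillation counting. […] IC50 by three-parameter logistic fit, Ki by Cheng-Prusoff. Three experiments in triplicate.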

With `NCCCn1c2ccccc2c2cc(C(=O)N3CCCCC3)ccc21` the Ki was “Not Active”.
With `CC(C)(C)OC(=O)NCCCn1c2ccccc2c2cc(C(=O)N3CCCCC3)ccc21` the Ki was “Not Active”.
For `CCCCCn1c2ccccc2c2cc(C(=O)NN3CCCCC3)ccc21`, the Ki was “Not Active”.
In the case of `CCCCCn1c2ccccc2c2cc(C(=O)NCC3CCNCC3)ccc21`, the Ki is reported as “Not Active”.
In the case of `CCCCCn1c2ccccc2c2cc(C(=O)N3CC[N+](C)(C)CC3)ccc21.[I-]`, the Ki is reported as “Not Active”.
With `CCCCCn1c2ccccc2c2cc(C(=O)NCCc3ccc(Cl)cc3)ccc21` the Ki was “Not Active”.
For `CCCCCn1c2ccccc2c2cc(CN3CCNCC3)ccc21`, the Ki was “Not Active”.
With `O=C(c1ccc2[nH]c3ccccc3c2c1)N1CCCCC1` the Ki was “Not Active”.
For `CCOC(=O)CCn1c2ccccc2c2cc(C(=O)N3CCN(C)CC3)ccc21`, the Ki was “Not Active”.
With `CCCCCn1c2ccccc2c2cc(C#N)ccc21` the Ki was “Not Active”.
In the case of `O=C(c1ccc2c(c1)c1ccccc1n2CCCN1CCCCC1)N1CCCCC1`, the Ki is reported as “Not Active”.
With `CCOC(=O)CCn1c2ccccc2c2cc(C(=O)N3CCS(=O)(=O)CC3)ccc21` the Ki was “Not Active”.
In the case of `CC(C)(C)OC(=O)NCCCn1c2ccccc2c2cc(C(=O)N3CCS(=O)(=O)CC3)ccc21`, the Ki is reported as “Not Active”.
With `O=C(c1ccc2c(c1)c1ccccc1n2CCN1CCCCC1)N1CCCCC1` the Ki was “Not Active”.

Same assay, conditions: read-out: Ki

Point of comparison: `COC(=O)CCCn1c2ccccc2c2cc(C(=O)N3CCCCC3)ccc21`, Ki 1850 nM. Against it:
- CCCCCn1c2ccccc2c2cc(C(=O)N3CCN(C)CC3)ccc21 — 15-fold lower, 123 nM
- CCCCCn1c2ccccc2c2cc(C(=O)N3CCCCC3)ncc21 — 14-fold lower, 136 nM
- CCCCCn1c2ccccc2c2cc(C(=O)OCc3ccccn3)ccc21 — 2.7-fold lower, 679 nM
- O=C(c1ccc2c(c1)c1ccccc1n2Cc1ccncc1)N1CCCCC1 — 4.7-fold lower, 393 nM
- CCCCCn1c2ccccc2c2cc(C(=O)NCC(C)(C)C)ncc21 — 42-fold lower, 43.6 nM
- CCCCCn1c2ccccc2c2cc(C(=O)N(CC)CC)ccc21 — 18-fold lower, 105 nM
- CCCCCn1c2ccccc2c2cc(C(=O)NC34CC5CC(CC(C5)C3)C4)ccc21 — within 1.5-fold, 1450 nM
- CCCCCn1c2ccccc2c2cc(C(=O)CN3CCN(C)CC3)ccc21 — within 1.5-fold, 1500 nM
- CCCCCn1c2ccccc2c2cc(CN3CCCCC3)ccc21 — 15-fold lower, 122 nM
- CCCCCn1c2ccccc2c2cc(C(=O)N3CCS(=O)(=O)CC3)ccc21 — 4.2-fold lower, 440 nM
- CCCCCCn1c2ccccc2c2cc(C(=O)N3CCCCC3)ccc21 — 7.7-fold lower, 241 nM
